Assay results as given in ChEMBL document CHEMBL1135709, “2,6-Di(omega-aminoalkyl)-2,5,6,7-tetrahydropyrazolo[3,4,5-mn]pyrimido[5,6,1-de]acridine-5,7-diones: novel, potent, cytotoxic, and DNA-binding agents” (J Med Chem, 2002).

Experiments:
786-0 [1] = assay: Percent growth of NCI cell line, renal: 786-0 exposed for 48 hr at 10e-4 concentration; format: functional, Homo sapiens
Method in brief: (§1)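 NCI panel cell lines exposed 48 h to 10^-8, 10^-6 and 10^-4 M drug; read-out is percent growth at each concentration.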

786-0 [2] = assay: Percent growth of NCI cell line, renal: 786-0 exposed for 48 hr at 10e-6 concentration; format: functional, Homo sapiens; method in brief: as §1
786-0 [3] = assay: Percent growth of NCI cell line, renal: 786-0 exposed for 48 hr at 10e-8 concentration; format: functional, Homo sapiens; method in brief: as §1
Calf thymus DNA = assay: CT-DNA binding required to produce a 50% drop in fluorescence of DNA-bound ethidium.; format: nucleic-acid assay; conditions: Bos taurus
Method in brief: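 Ethidium displacement from calf thymus DNA in 10 mM Na2HPO4, 10 mM NaH2PO4, 1 mM EDTA, pH 7.0, containing 1.26 μM ethidium bromide and 1 μM CT-DNA. Drug added serially from ~5 mM DMSO stock; 20 °C; fluorescence excitation 546 nm, emission 595 nm. C50 = drug concentration lowering DNA-bound ethidium fluorescence by 50%, mean of three determinations.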

DU-145 [4] = assay: Percent growth of NCI cell line, prostate: DU-145 exposed for 48 hr at 10e-6 concentration; format: functional, Homo sapiens; method in brief: as §1
DU-145 [5] = assay: Percent growth of NCI cell line, prostate: DU-145 exposed for 48 hr at 10e-8 concentration; format: functional, Homo sapiens; method in brief: as §1
HCT-15 [6] = assay: Percent growth of NCI cell line, colon: HCT-15 exposed for 48 hr at 10e-4 concentration; format: functional, Homo sapiens; method in brief: as §1
HCT-15 [7] = assay: Percent growth of NCI cell line, colon: HCT-15 exposed for 48 hr at 10e-6 concentration; format: functional, Homo sapiens; method in brief: as §1
HCT-15 [8] = assay: Percent growth of NCI cell line, colon: HCT-15 exposed for 48 hr at 10e-8 concentration; format: functional, Homo sapiens; method in brief: as §1
HT-29 = assay: In vitro cytotoxic potency against HT-29 (human colon adenocarcinoma) cell line.; format: functional, cell-based
LoVo [9] = assay: Cytotoxicity activity on LoVo/Dx human adenocarcinoma cell line after 144 hr of drug exposure; format: functional, cell-based
Method in brief: (§2)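 LoVo (sensitive) and LoVo/Dx (resistant) human colon adenocarcinoma cells seeded at 2.5 × 10^5 cells/mL medium; drug solutions added to culture.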

LoVo [10] = assay: Cytotoxicity activity on LoVo/Dx human adenocarcinoma cell line after 1 hr of drug exposure; format: functional, cell-based
Method in brief: (§3)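 LoVo (sensitive) and LoVo/Dx (resistant) human colon adenocarcinoma cells seeded at 2.5 × 10^5 cells/mL medium; drug solutions added to culture. IC50 = drug concentration inhibiting cell growth by 50%, assays in triplicate.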

[11] = Percent growth of NCI cell line, melanoma: LOX IMVI exposed for 48 hr at 10e-4 concentration; format: functional, Homo sapiens; method in brief: as §1
[12] = Percent growth of NCI cell line, melanoma: LOX IMVI exposed for 48 hr at 10e-6 concentration; format: functional, Homo sapiens; method in brief: as §1
LOX IMVI = assay: Percent growth of NCI cell line, melanoma: LOX IMVI exposed for 48 hr at 10e-8 concentration; format: functional, Homo sapiens; method in brief: as §1
MCF7 [13] = assay: Percent growth of NCI cell line, breast: MCF-7 exposed for 48 hr at 10e-4 concentration; format: functional, Homo sapiens; method in brief: as §1
MCF7 [14] = assay: Percent growth of NCI cell line, breast: MCF-7 exposed for 48 hr at 10e-6 concentration; format: functional, Homo sapiens; method in brief: as §1
MCF7 [15] = assay: Percent growth of NCI cell line, breast: MCF-7 exposed for 48 hr at 10e-8 concentration; format: functional, Homo sapiens; method in brief: as §1
LoVo [16] = assay: Cytotoxicity activity on LoVo human adenocarcinoma cell line after 144 hr of drug exposure; format: functional, cell-based; method in brief: as §2
LoVo [17] = assay: Cytotoxicity activity on LoVo human adenocarcinoma cell line after 1 hr of drug exposure; format: functional, cell-based; method in brief: as §3
NCI-H460 [18] = assay: Percent growth of NCI cell line, lung-nsc: NCI-H460 exposed for 48 hr at 10e-4 concentration; format: functional, Homo sapiens; method in brief: as §1
NCI-H460 [19] = assay: Percent growth of NCI cell line, lung-nsc: NCI-H460 exposed for 48 hr at 10e-6 concentration; format: functional, Homo sapiens; method in brief: as §1
NCI-H460 [20] = assay: Percent growth of NCI cell line, lung-nsc: NCI-H460 exposed for 48 hr at 10e-8 concentration; format: functional, Homo sapiens; method in brief: as §1
OVCAR-4 [21] = assay: Percent growth of NCI cell line, ovarian: OVCAR-4 exposed for 48 hr at 10e-4 concentration; format: functional, Homo sapiens; method in brief: as §1
OVCAR-4 [22] = assay: Percent growth of NCI cell line, ovarian: OVCAR-4 exposed for 48 hr at 10e-6 concentration; format: functional, Homo sapiens; method in brief: as §1
OVCAR-4 [23] = assay: Percent growth of NCI cell line, ovarian: OVCAR-4 exposed for 48 hr at 10e-8 concentration; format: functional, Homo sapiens; method in brief: as §1
SNB-19 [24] = assay: Percent growth of NCI cell line, CNS: SNB-19 exposed for 48 hr at 10e-4 concentration; format: functional, Homo sapiens; method in brief: as §1
SNB-19 [25] = assay: Percent growth of NCI cell line, CNS: SNB-19 exposed for 48 hr at 10e-6 concentration; format: functional, Homo sapiens; method in brief: as §1
[26] = Percent growth of NCI cell line, leucemia K562 exposed for 48 hr at 10e-4 concentration; format: functional, Homo sapiens; method in brief: as §1
[27] = Percent growth of NCI cell line, leucemia K562 exposed for 48 hr at 10e-6 concentration; format: functional, Homo sapiens; method in brief: as §1
[28] = Percent growth of NCI cell line, leucemia K562 exposed for 48 hr at 10e-8 concentration; format: functional, Homo sapiens; method in brief: as §1
SNB-19 [29] = assay: Percent growth of NCI cell line, CNS: SNB-19 exposed for 48 hr at 10e-8 concentration; format: functional, Homo sapiens; method in brief: as §1
DU-145 [30] = assay: Percent growth of NCI cell line, prostate: DU-145 exposed for 48 hr at 10e-4 concentration; format: functional, Homo sapiens; method in brief: as §1

C50 (Calf thymus DNA): 0.0009 µM
Structure (SMILES): CN(C)CCn1c(=O)c2ccc3c4c(nn3CCN(C)C)c3cc(N)ccc3n(c1=O)c24
Growth (786-0 [1]): -95% | Growth (786-0 [2]): -44% | Growth (786-0 [3]): 23% | Growth (DU-145 [4]): -11% | Growth (DU-145 [5]): 59% | Growth (HCT-15 [6]): -75% | Growth (HCT-15 [7]): -25% | Growth (HCT-15 [8]): 54% | IC50 (HT-29): 3.7 nM | IC50 (LoVo [9]): 16 nM | IC50 (LoVo [10]): 550 nM | Growth [11]: -50% | Growth [12]: -28% | Growth (LOX IMVI): 47% | Growth (MCF7 [13]): -65% | Growth (MCF7 [14]): -6% | Growth (MCF7 [15]): 62% | IC50 (LoVo [16]): 0.52 nM | IC50 (LoVo [17]): 130 nM | Growth (NCI-H460 [18]): -64% | Growth (NCI-H460 [19]): -28% | Growth (NCI-H460 [20]): 16% | Growth (OVCAR-4 [21]): -51% | Growth (OVCAR-4 [22]): -47% | Growth (OVCAR-4 [23]): 55% | Growth (SNB-19 [24]): -69% | Growth (SNB-19 [25]): -14% | Growth [26]: -15% | Growth [27]: 7% | Growth [28]: 45% | Growth (SNB-19 [29]): 43% | Growth (DU-145 [30]): -67%
